In article PMC7722202 (Angewandte Chemie (International ed. in English), 2020):

How the values were obtained:
[1] = Hydrodynamic diameter by dynamic light scattering; format: physicochemical; details: DLS; nanoparticles via photo-PISA at solids content of 15 wt.%
[2] = test system: HeLa cells; format: cell-based, human
[3] = test system: HeLa cells; experiment: Mitochondrial membrane potential with JC-1 probe, live-cell confocal microscopy; format: cell-based, human; details: 2 μM JC-1 probe, excitation 488 nm, NP5 after 30 min incubation
Procedure, shortened: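 Live HeLa cells were exposed to the test peptide materials for set times, then stained with 2 μM JC-1 followed by Hoechst 33342 before imaging. Confocal microscopy, both channels excited at 488 nm: monomer green at 510–550 nm, J-aggregate red at 585–649 nm; nuclei at ex 405/em 420–480 nm. Green and red fluorescence were compared. CCCP was run alongside.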

| Substance | Dh (hydrodynamic diameter) [1] [nm] | cytotoxicity in HeLa cells [2] | red fluorescence of JC-1 J-aggregates (mitochondrial membrane potential) [3] |
| --- | --- | --- | --- |
| poly[(KLAAm10-co-DMA30)-b-(DAAm280-co-DMA120)] [NP3] | 105 | dose-dependent cytotoxicity | – |
| poly[(KLAAm10-co-DMA10)-b-(DAAm280-co-DMA120)] [NP5] | – | – | almost no red emission |
